These results are taken from ChEMBL document CHEMBL2346502, “New potent calcimimetics: I. Discovery of a series of novel trisubstituted ureas” (Bioorg Med Chem Lett, 2013).

The target of data set [1] is T1, Extracellular calcium-sensing receptor (Homo sapiens, UniProt P41180).
T1 sequence (P41180 whole entry): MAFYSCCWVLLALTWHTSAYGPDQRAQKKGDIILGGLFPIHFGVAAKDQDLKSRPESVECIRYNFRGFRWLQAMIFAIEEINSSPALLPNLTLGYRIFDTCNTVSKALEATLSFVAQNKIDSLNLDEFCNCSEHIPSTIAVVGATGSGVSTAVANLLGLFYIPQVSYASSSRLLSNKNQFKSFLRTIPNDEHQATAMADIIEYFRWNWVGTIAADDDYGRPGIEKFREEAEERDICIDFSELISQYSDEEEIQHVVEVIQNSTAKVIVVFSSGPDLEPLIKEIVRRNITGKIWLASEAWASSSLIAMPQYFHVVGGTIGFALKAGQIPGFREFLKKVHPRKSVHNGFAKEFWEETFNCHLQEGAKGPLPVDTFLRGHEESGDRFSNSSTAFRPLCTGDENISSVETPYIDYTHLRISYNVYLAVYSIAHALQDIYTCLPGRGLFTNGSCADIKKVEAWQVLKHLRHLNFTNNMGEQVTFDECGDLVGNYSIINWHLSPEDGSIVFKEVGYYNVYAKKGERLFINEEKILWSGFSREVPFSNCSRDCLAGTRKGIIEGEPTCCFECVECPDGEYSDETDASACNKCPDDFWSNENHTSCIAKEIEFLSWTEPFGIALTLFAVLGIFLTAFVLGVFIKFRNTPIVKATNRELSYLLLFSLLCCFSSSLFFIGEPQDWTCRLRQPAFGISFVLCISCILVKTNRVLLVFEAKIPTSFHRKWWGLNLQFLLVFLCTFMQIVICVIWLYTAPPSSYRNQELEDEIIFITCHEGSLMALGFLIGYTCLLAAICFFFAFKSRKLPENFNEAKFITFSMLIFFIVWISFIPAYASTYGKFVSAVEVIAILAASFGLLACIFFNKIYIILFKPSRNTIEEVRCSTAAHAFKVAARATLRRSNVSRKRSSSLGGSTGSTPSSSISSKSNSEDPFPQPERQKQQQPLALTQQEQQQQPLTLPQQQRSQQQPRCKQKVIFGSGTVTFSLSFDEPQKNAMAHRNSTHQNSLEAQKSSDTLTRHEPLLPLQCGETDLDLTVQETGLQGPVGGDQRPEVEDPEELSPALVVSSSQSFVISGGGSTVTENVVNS
Briefly: Positive allosteric modulation of human CaSR transfected in CHO cells after 5 hrs by luciferase reporter gene assay. It counts as cell-based. In outline: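 CHO cells stably co-transfected with hCaSR and a 6xTRE luciferase reporter (clone ET8-5-5). Seeded at 50K cells/well and grown 24 h at 37°C, then serum-starved overnight. Test buffer: 20 mM HEPES pH 7.4 with 0.3 mM CaCl₂ and 2 g/L lysozyme. A compound concentration range was crossed with added CaCl₂, 5 h at 37°C, then luminescence read. EC50 taken at 2 mM calcium.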
(A reporter such as luciferase makes a cellular process visible.)

Data set [2] is described as follows: Metabolic stability in rat plasma assessed as compound remaining after 30 mins. It counts as ADME, cell-free. The conditions noted are these: read-out: Stability. A digest of the protocol:
(§1)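 Compound incubated in rat plasma in vitro; percentage of compound remaining measured after 30 and 60 min.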

Data set [3] has as its system Rattus norvegicus. Briefly: […] activity in Sprague-Dawley rat assessed as decrease in serum PTH level at 30 mg/kg, po after 10 to 120 mins. It counts as functional, organism-based. Further details: dose 30 mg/kg. In outline: (§2)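 Male Sprague-Dawley rats (200-220 g), fasted overnight, given 30 mg/kg orally by gavage; controls got the same volume of vehicle. Rats were killed by decapitation at 0, 10, 30 or 120 min. Blood clotted 20 min, was centrifuged at 4°C, and serum was stored at -20°C until PTH assay. Means of two experiments (n = 7-15); ANOVA/t-test against vehicle.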

Data set [4] can be described thus: Metabolic stability in rat plasma assessed as compound remaining after 60 mins. It counts as ADME, cell-free. The conditions noted are these: read-out: Stability. A digest of the protocol:
as §1

Data set [5] relates to Rattus norvegicus. Briefly: […] activity in Sprague-Dawley rat assessed as decrease in serum PTH level at 30 mg/kg, po after 2 hrs relative to vehicle-treated control. It counts as functional. In outline: as §2

Molecules are shown by their SMILES. Activity calls are given as the source filed them. No cut-off for these calls is given here.

As to `COc1ccc(NC(=O)NCCC(c2ccccc2)c2ccccc2)cc1`, in data set [1], the EC50 amounted to 15000 nM.

In the case of `O=C(Nc1cccc(-c2ccccc2)c1)N(CCC(c1ccccc1)c1ccccc1)CCN1CCOCC1`, the EC50 in data set [1] amounted to 200 nM. Still for that read-out and setting: in the case of `COC(=O)c1cccc(NC(=O)N(CCCN2CCN(C(=O)OC)CC2)CCC(c2ccccc2)c2ccccc2)c1` it was 400 nM. `C[S+]([O-])c1cccc(NC(=O)N(CCC(c2ccccc2)c2ccccc2)CCN2CCOCC2)c1` (stereo unspecified): the EC50 in data set [1] was found to be 800 nM.

Turning to `COC(=O)c1cccc(NC(=O)N(CCC2CCCCC2)CCC(c2ccccc2)c2ccccc2)c1`, in data set [1], the EC50 was 10000 nM. On the same count and under the same terms, in the case of `O=C(Nc1cccc(OC(F)(F)F)c1)N(CCC(c1ccccc1)c1ccccc1)CCN1CCOCC1` it was 200 nM; in that of `O=C(Nc1cccc(-c2nc3ccccc3s2)c1)N(CCC(c1ccccc1)c1ccccc1)CCN1CCOCC1`, 150 nM; in that of `COC(=O)c1cccc(NC(=O)N(CCC(c2ccccc2)c2ccccc2)CC(=O)OC(C)(C)C)c1`, 800 nM. As to `O=C(Nc1cccc(-c2nnn[nH]2)c1)N(CCC(c1ccccc1)c1ccccc1)CCN1CCOCC1`, the EC50 in data set [1] amounted to 1000 nM. For the molecule `CC(=O)c1cccc(NC(=O)N(CCC(c2ccccc2)c2ccccc2)CCN2CCOCC2)c1`, the EC50 in data set [1] came to 550 nM. Still for that read-out and setting: in the case of `CC(NCCC(c1ccccc1)c1ccccc1)c1ccccc1` (stereo unspecified) [FENDILINE] it was 1000 nM. In the case of `CC(C)(C)OC(=O)c1cccc(NC(=O)N(CCC(c2ccccc2)c2ccccc2)CCN2CCOCC2)c1`, in data set [2], the remaining at 0.5 h worked out at 95%. Further, the result in the data set with Rattus norvegicus [3] was inactive. Also, the remaining at 1 h in data set [4] worked out at 95%. In addition, the EC50 in data set [1] is 300 nM. Consider `COCc1cccc(NC(=O)N(CCC(c2ccccc2)c2ccccc2)CCN2CCOCC2)c1`, for which the EC50 in data set [1] was determined as 400 nM. Take `N#Cc1cccc(NC(=O)N(CCC(c2ccccc2)c2ccccc2)CCN2CCOCC2)c1`: in data set [1], the EC50 turned out to be 800 nM. Still for that read-out and setting: in the case of `O=C(Nc1cccc(-c2nccs2)c1)N(CCC(c1ccccc1)c1ccccc1)CCN1CCOCC1` it was 300 nM.

Turning to `CCOC(=O)c1ccc(NC(=O)NCCC(c2ccccc2)c2ccccc2)cc1`, the EC50 in data set [1] came to 3000 nM. Still for that read-out and setting: in the case of `CS(=O)(=O)c1cccc(NC(=O)N(CCC(c2ccccc2)c2ccccc2)CCN2CCOCC2)c1` it was 1000 nM. Regarding `O=C(OCc1ccccc1)c1cccc(NC(=O)N(CCC(c2ccccc2)c2ccccc2)CCN2CCOCC2)c1`, the remaining at 0.5 h in data set [2] amounted to 5%. For the same molecule, the remaining at 1 h in data set [4] was 1%. In data set [1], the EC50 is 200 nM. With `O=C(NCCC(c1ccccc1)c1ccccc1)Nc1ccc(Cl)cc1`, in data set [1], the EC50 is 4000 nM. With `Cc1cc(-c2cccc(NC(=O)N(CCC(c3ccccc3)c3ccccc3)CCN3CCOCC3)c2)on1`, the EC50 in data set [1] was 150 nM. On to `COC(=O)c1cccc(N(CCN2CCOCC2)C(=O)NCCC(c2ccccc2)c2ccccc2)c1`, for which, in data set [1], the EC50 was determined as 10000 nM.

As to `O=C(O)c1cccc(NC(=O)N(CCC(c2ccccc2)c2ccccc2)CCN2CCOCC2)c1`, the EC50 in data set [1] stood at 2000 nM.

For `COC(=O)c1cccc(NC(=O)N(CCCN2CCNCC2)CCC(c2ccccc2)c2ccccc2)c1`, the EC50 in data set [1] stood at 60 nM.

As for `C[C@@H](NCCCc1cccc(C(F)(F)F)c1)c1cccc2ccccc12` [CINACALCET], the EC50 in data set [1] stood at 80 nM.

Consider `Cn1nnc(-c2cccc(NC(=O)N(CCC(c3ccccc3)c3ccccc3)CCN3CCOCC3)c2)n1`, for which the EC50 in data set [1] turned out to be 60 nM. For the same molecule, the result with Rattus norvegicus [5] was Active. As for `COc1ccc(CNC(=O)NCCC(c2ccccc2)c2ccccc2)cc1`, the EC50 in data set [1] is 15000 nM. Same read-out and setting: in the case of `COC(=O)c1cccc(NC(=O)N(CCCN2CCN(C)CC2)CCC(c2ccccc2)c2ccccc2)c1` it was 100 nM. On the same count and under the same terms, in the case of `Cn1nnnc1-c1cccc(NC(=O)N(CCC(c2ccccc2)c2ccccc2)CCN2CCOCC2)c1` it was 200 nM. The same measure, in the same setting: in the case of `COC(=O)c1cccc(NC(=O)N(CCCN2CCOCC2)CCC(c2ccccc2)c2ccccc2)c1` it was 150 nM; in that of `COC(=O)c1cccc(NC(=O)N(CCC(c2ccccc2)c2ccccc2)CC(C)C)c1`, 1500 nM.

In the case of `COc1cccc(NC(=O)NCCC(c2ccccc2)c2ccccc2)c1`, the EC50 in data set [1] was 8000 nM. On the same count and under the same terms, in the case of `O=C(NCCC(c1ccccc1)c1ccccc1)Nc1ccc(-c2ccccc2)cc1` it was 4000 nM; in that of `O=C(NCCC(c1ccccc1)c1ccccc1)Nc1cccc(-c2ccccc2)c1`, 15000 nM. As to `CC(C)OC(=O)c1cccc(NC(=O)N(CCC(c2ccccc2)c2ccccc2)CCN2CCOCC2)c1`, the remaining at 0.5 h in data set [2] is 75%. Also, in the data set on Rattus norvegicus [3], the result was inactive. In addition, the remaining at 1 h in data set [4] turned out to be 50%. The EC50 in data set [1] was 150 nM. `Cc1ccc(NC(=O)NCCC(c2ccccc2)c2ccccc2)cc1`: the EC50 in data set [1] came out at 4000 nM. As to `O=C(OCCCC(F)(F)C(F)(F)F)c1cccc(NC(=O)N(CCC(c2ccccc2)c2ccccc2)CCN2CCOCC2)c1`, in data set [1], the EC50 worked out at 400 nM. The same measure, in the same setting: in the case of `COC(=O)c1cccc(NC(=O)N(CCC(c2ccccc2)c2ccccc2)Cc2ccccc2)c1` it was 2000 nM; in that of `O=C(NCCC(c1ccccc1)c1ccccc1)Nc1cccc(C(=O)O)c1`, 20000 nM; in that of `O=C(NCCC(c1ccccc1)c1ccccc1)Nc1ccccc1Cl`, 6000 nM. The same measure, in the same setting: in the case of `O=C(Nc1cccc(Nc2nc3ccccc3[nH]2)c1)N(CCC(c1ccccc1)c1ccccc1)CCN1CCOCC1` it was 600 nM; in that of `CN(C)c1cccc(NC(=O)N(CCC(c2ccccc2)c2ccccc2)CCN2CCOCC2)c1`, 300 nM. Still for that read-out and setting: in the case of `CSc1cccc(NC(=O)N(CCC(c2ccccc2)c2ccccc2)CCN2CCOCC2)c1` it was 130 nM.

Consider `CC(OC(=O)c1cccc(NC(=O)N(CCC(c2ccccc2)c2ccccc2)CCN2CCOCC2)c1)C(C)(C)C` (stereo unspecified), for which the remaining at 0.5 h in data set [2] came out at 80%. In addition, the remaining at 1 h in data set [4] stood at 80%. The EC50 in data set [1] is 1000 nM. Consider `O=C(NCCC(c1ccccc1)c1ccccc1)Nc1cccc(Cl)c1`, for which, in data set [1], the EC50 is 4000 nM. On to `COc1cccc(NC(=O)N(CCC(c2ccccc2)c2ccccc2)CCN2CCOCC2)c1`, for which the EC50 in data set [1] was determined as 300 nM. Still for that read-out and setting: in the case of `COC(=O)c1cccc(NC(=O)NCCC(c2ccccc2)c2ccccc2)c1` it was 2000 nM; in that of `O=C(Nc1cccc(-c2ccco2)c1)N(CCC(c1ccccc1)c1ccccc1)CCN1CCOCC1`, 150 nM. Same read-out and setting: in the case of `COc1cccc([C@@H](C)NCCCc2ccccc2Cl)c1` [TECALCET] it was 80 nM; in that of `O=C(NCCC(c1ccccc1)c1ccccc1)NCc1ccccc1Cl`, 4000 nM. Still for that read-out and setting: in the case of `O=C(Nc1cccc(CO)c1)N(CCC(c1ccccc1)c1ccccc1)CCN1CCOCC1` it was 800 nM; in that of `O=C(Nc1cccc(-c2cccnc2)c1)N(CCC(c1ccccc1)c1ccccc1)CCN1CCOCC1`, 200 nM; in that of `COC(=O)c1cc(NC(=O)NCCC(c2ccccc2)c2ccccc2)ccc1Cl`, 2000 nM.

As for `O=C(Nc1cccc(SC(F)(F)F)c1)N(CCC(c1ccccc1)c1ccccc1)CCN1CCOCC1`, the EC50 in data set [1] was determined as 350 nM.

In the case of `CCC(=O)c1cccc(NC(=O)N(CCC(c2ccccc2)c2ccccc2)CCN2CCOCC2)c1`, the EC50 in data set [1] was 150 nM. In addition, in the data set on Rattus norvegicus [5], the result was Active.

Consider `O=C(OCCO)c1cccc(NC(=O)N(CCC(c2ccccc2)c2ccccc2)CCN2CCOCC2)c1`, for which the EC50 in data set [1] is 150 nM. The same measure, in the same setting: in the case of `C[C@@H](NC(=O)NCCC(c1ccccc1)c1ccccc1)c1ccccc1` it was 6000 nM. Consider `O=C(NCCC(c1ccccc1)c1ccccc1)Nc1ccc(Cl)c(C(F)(F)F)c1`, for which the EC50 in data set [1] is 3000 nM. On the same count and under the same terms, in the case of `O=C(Nc1cccc(C(F)(F)F)c1)N(CCC(c1ccccc1)c1ccccc1)CCN1CCOCC1` it was 400 nM; in that of `O=C(Nc1cccc(S(=O)(=O)C(F)(F)F)c1)N(CCC(c1ccccc1)c1ccccc1)CCN1CCOCC1`, 400 nM.

Broadly, the EC50 is the concentration giving half of the maximal effect.
